The values that follow come from ChEMBL document CHEMBL1155233, “Structure mechanism insights and the role of nitric oxide donation guide the development of oxadiazole-2-oxides as therapeutic agents against schistosomiasis” (J Med Chem, 2009).

≈ marks a conversion by molar mass, not a printed value. Calls of active or inactive are those of the source. The calls are words filed in the database; no cut-off is given here.

Data set [1] has as its system Schistosoma mansoni. The experiment in a line: Antischistosomal activity against Schistosoma mansoni assessed as parasite killing after 2 hrs. Type of data set: functional, organism-based. The method in brief:
(§1)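 Cultured ex vivo worms were exposed to 10 μM compound. Worm effects were scored by visual examination at time points over a 72 h time-course.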

The subject of data set [2] is Schistosoma mansoni. The data set can be described thus: Antischistosomal activity against Schistosoma mansoni assessed as induction of parasite mortality after 8 hrs. In kind it is functional. The arrangement: concentration or dose not given beside the values. The essentials: as §1
Data set [3] relates to Schistosoma mansoni. The data set can be described thus: Antischistosomal activity against Schistosoma mansoni assessed as induction of parasite mortality after 16 hrs. The arrangement: concentration or dose not given beside the values. Type of data set: functional. The essentials:
as §1

The subject of data set [4] is Schistosoma mansoni. The experiment in a line: Antischistosomal activity against Schistosoma mansoni assessed as induction of parasite mortality after 24 hrs. Also noted: concentration or dose not given beside the values. Type of data set: functional. The essentials:
as §1

The test system of data set [5] is Schistosoma mansoni. The data set can be described thus: Antischistosomal activity against Schistosoma mansoni assessed as induction of parasite mortality after 48 hrs. In kind it is functional. The arrangement: concentration or dose not given beside the values. The essentials: as §1
Data set [6] concerns Schistosoma mansoni. The data set can be described thus: Antischistosomal activity against Schistosoma mansoni assessed as induction of parasite mortality after 72 hrs. In kind it is functional. Also noted: concentration or dose not given beside the values. The essentials: as §1
In data set [7] the test system is Schistosoma mansoni. The experiment in a line: Antischistosomal activity against Schistosoma mansoni assessed as induction of parasite sluggish movement after 4 hrs. Type of data set: functional, organism-based. The method in brief:
as §1

The nature of data set [8]: Induction of nitric oxide release at 10 uM in presence of Schistosoma mansoni recombinant TGR. In kind it is functional.
Data set [9] is described as follows: Induction of nitric oxide release at 10 uM in presence of Schistosoma mansoni recombinant TGR and NADPH. In kind it is functional.
The nature of data set [10]: Induction of nitric oxide release at 10 uM in presence of cysteine. Type of data set: physicochemical.
For data set [11], the target named is T1, Glutathione reductase, mitochondrial (Homo sapiens, UniProt P00390).
T1 sequence (P00390 whole entry): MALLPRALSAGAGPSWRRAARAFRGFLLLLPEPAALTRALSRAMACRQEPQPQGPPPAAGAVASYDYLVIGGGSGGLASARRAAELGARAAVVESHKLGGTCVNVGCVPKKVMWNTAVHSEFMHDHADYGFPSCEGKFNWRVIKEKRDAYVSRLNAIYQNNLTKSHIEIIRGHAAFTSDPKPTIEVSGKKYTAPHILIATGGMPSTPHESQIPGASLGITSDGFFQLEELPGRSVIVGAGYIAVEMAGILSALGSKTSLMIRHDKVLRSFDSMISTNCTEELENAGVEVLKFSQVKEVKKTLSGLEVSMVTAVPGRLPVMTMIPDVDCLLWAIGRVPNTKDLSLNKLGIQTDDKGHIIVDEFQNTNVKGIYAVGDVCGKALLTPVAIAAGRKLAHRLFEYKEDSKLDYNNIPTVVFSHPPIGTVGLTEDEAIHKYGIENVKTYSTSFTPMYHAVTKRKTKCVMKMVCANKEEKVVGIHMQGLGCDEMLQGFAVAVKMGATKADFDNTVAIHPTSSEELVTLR
The experiment in a line: Inhibition of human recombinant GR after 15 mins in presence of NADPH.

The target of data set [12] is T2, Thioredoxin reductase 1, cytoplasmic (Rattus norvegicus, UniProt O89049).
T2 sequence (O89049 whole entry): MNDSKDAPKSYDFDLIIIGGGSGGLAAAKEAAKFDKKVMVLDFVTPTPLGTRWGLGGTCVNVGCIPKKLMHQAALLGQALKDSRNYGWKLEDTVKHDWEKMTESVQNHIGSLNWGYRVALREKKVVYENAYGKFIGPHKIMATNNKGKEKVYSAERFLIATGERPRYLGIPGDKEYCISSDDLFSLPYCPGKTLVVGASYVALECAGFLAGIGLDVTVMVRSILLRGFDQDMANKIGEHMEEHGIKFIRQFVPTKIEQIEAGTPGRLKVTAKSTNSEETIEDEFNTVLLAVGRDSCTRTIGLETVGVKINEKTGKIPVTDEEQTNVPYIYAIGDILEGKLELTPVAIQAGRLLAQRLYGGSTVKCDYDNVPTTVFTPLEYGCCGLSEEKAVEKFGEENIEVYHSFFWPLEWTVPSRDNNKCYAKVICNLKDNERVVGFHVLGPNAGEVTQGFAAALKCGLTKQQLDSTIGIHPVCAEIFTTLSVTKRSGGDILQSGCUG
The data set can be described thus: Inhibition of rat recombinant TrxR1 after 10 mins.

Data set [13] is described as follows: Solubility by quantitative nitrogen detection based method.
A short description of data set [14]: Distribution coefficient, log D of the compound. Particulars: octanol/water.
Data set [15] deals with Caco-2. The data set can be described thus: Apparent permeability from apical to basolateral side of human Caco-2 cells.
Data set [16] concerns Caco-2. The data set can be described thus: Apparent permeability from basolateral to apical side of human Caco-2 cells. (In general: Passage across Caco-2 layers is used to estimate intestinal permeability.)
Data set [17] in a line: Metabolic stability in human liver microsomes assessed as compound remaining over 60 mins in presence of NADPH. Type of data set: ADME, Microsome. Particulars: read-out: Stability. A general note: Liver microsomes are vesicles of endoplasmic reticulum, rich in cytochrome P450 enzymes.
Data set [18] is described as follows: Metabolic stability in human liver microsomes assessed as compound remaining over 60 mins in absence of NADPH. Type of data set: ADME, Microsome. Particulars: read-out: Stability.
Data set [19] concerns the target hERG (KCNH2) (Homo sapiens, UniProt Q12809). The experiment in a line: Inhibition of human ERG expressed in HEK293 cells at 10 uM by fast patch clamp method. The note with it: HEK293 cells expressing human ERG.
Data set [20] relates to Schistosoma mansoni. The experiment in a line: Antischistosomal activity against Schistosoma mansoni assessed as parasite killing after 4 hrs. Type of data set: functional. The method in brief: as §1
Data set [21] relates to Schistosoma mansoni. The experiment in a line: Antischistosomal activity against Schistosoma mansoni assessed as induction of parasite sluggish movement after 24 hrs. In kind it is functional, organism-based. The method in brief:
as §1

Data set [22] has as its system Schistosoma mansoni. The experiment in a line: Antischistosomal activity against Schistosoma mansoni assessed as induction of parasite sluggish movement after 48 hrs. Type of data set: functional, organism-based. The method in brief: as §1
The nature of data set [23]: Reactivity with cysteine at 0.1 mM in 0.1M phosphate buffer assessed as amount of compound unreacted by HPLC.
For data set [24], the system named is Schistosoma mansoni. The experiment in a line: Antischistosomal activity against Schistosoma mansoni assessed as induction of parasite curling after 8 hrs. Type of data set: functional, organism-based. The essentials: as §1

Sequence of hERG (KCNH2) (Q12809 whole entry): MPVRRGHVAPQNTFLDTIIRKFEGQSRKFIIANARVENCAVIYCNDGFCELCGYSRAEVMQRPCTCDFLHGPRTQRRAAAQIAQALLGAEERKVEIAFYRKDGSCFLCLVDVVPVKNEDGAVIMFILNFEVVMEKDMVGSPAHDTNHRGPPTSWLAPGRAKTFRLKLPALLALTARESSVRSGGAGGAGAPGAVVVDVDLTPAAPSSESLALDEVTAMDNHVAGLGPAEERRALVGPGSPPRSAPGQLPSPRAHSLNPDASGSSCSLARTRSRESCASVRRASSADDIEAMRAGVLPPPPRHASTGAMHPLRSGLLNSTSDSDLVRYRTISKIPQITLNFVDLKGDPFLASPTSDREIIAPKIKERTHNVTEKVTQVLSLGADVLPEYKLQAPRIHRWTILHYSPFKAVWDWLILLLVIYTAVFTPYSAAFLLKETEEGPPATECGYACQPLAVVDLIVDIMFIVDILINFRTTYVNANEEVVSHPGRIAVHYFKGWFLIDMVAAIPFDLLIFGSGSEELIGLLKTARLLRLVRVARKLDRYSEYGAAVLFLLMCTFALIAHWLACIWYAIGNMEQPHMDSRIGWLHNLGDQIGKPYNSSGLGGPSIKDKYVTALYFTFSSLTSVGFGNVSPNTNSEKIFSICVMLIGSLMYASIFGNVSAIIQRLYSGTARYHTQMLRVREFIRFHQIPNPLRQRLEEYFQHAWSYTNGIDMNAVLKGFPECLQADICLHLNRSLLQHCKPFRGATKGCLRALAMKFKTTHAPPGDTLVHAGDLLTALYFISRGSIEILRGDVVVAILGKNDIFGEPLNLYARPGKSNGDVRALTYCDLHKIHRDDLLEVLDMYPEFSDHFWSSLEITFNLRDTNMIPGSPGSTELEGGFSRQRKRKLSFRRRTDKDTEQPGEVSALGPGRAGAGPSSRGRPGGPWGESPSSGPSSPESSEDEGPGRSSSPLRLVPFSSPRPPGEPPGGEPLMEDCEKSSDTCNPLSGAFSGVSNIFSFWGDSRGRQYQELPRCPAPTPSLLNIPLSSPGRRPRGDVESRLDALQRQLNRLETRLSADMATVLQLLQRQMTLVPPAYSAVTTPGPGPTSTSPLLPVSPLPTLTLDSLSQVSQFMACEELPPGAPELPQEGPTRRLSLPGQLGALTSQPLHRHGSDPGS

For the compound `N#Cc1c(-c2ccc(Br)cc2)no[n+]1[O-]`, the outcome in data set [1] was inactive. Also, the Activity came out at 39% in [2]; 60% in data set [3]; 100% in data set [4]; 100% in [5]; 100% in [6]; 4% in data set [8]. The Activity turned out to be 19% in data set [9] and 68% in data set [10]. Further, the outcome in [7] was Active. The IC50 (commonly the point on the concentration scale where inhibition reaches its midpoint) in data set [11] is above 50 µM; in data set [12] it was 250 µM. Besides, the solubility – broadly, the concentration that dissolves in the medium under given conditions – in [13] stood at 18.6 µM (≈ 4.95 µg/mL). The logD – broadly, lipophilicity at a set pH, counting ionised and neutral species – in [14] was 3.1. For the same compound, the apparent permeability (Papp) (as a rule, a coefficient for how fast a substance crosses the barrier) in data set [15] came to 7.9 ×10⁻⁶ cm/s; in [16] it was 4.8 ×10⁻⁶ cm/s. Besides, the remaining at 1 h in data set [17] stood at 10%; in data set [18], 67%. Further, the inhibition (as a rule, the change of the read-out against control, counted positive when it falls) at 10 µM in [19] stood at 5.5%.

Regarding `O=Cc1c(-c2ccccc2)no[n+]1[O-]`, the result in [1], in data set [20], in data set [2] and in data set [3] was inactive. Moreover, the result in data set [21] was Active. For the same compound, the Activity stood at 3% in [5]; 5% in data set [6]; 1% in data set [8]; 7% in [9]; 9% in [10]. Also, the IC50 in data set [11] is 35.2 µM; in [12], below 12.5 µM.

For `Cc1c(-c2ccccc2)no[n+]1[O-]`, the result in data set [1], in data set [20], in data set [2], in data set [3], in data set [4] and in data set [23] was inactive. For the same compound, the outcome in data set [22] was Active. In addition, the Activity in [6] was 5%; in [8] it was below 1%; in [9] it was below 1%; in data set [10], 2%. Moreover, the IC50 in data set [11] was above 50 µM; in data set [12] it was above 400 µM.

In the case of `N#Cc1c(-c2ccc(F)c(Br)c2)no[n+]1[O-]`, the outcome in data set [1] and in data set [20] was inactive. Also, the result in data set [3] and in data set [24] was Active. Moreover, the Activity came to 5% in data set [4]; 75% in data set [5]; 100% in [6]; 2% in data set [8]; 19% in data set [9]; 69% in data set [10]. The IC50 was above 50 µM in [11] and 250 µM in [12].
